Legend:
Type in all cases: functional
Candida albicans [1] = test: Antifungal activity against Candida albicans ATCC 44859 after 24 hrs by microdilution broth method; conditions: ATCC 44859, 24 h
How it was run: (§1)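 CLSI M27-A3 broth microdilution in RPMI 1640 with glutamine, buffered to pH 7.0 with MOPS; DMSO diluent. Yeast inoculum 5 × 10^3 ± 0.2 CFU/mL. Moulds grown on Sabouraud agar 3–10 days before spore harvest, final inoculum 0.5-5 × 10^4 CFU/mL, checked in a Bürker chamber. Incubated dark, humid, 35 °C, read at 24 and 48 h visually and at 540 nm. MIC taken as ≥80% (yeasts) or ≥50% (filamentous) growth reduction versus control.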

[2] = tested on: Mycobacterium tuberculosis; test: Antimycobacterial activity against Mycobacterium tuberculosis H37Rv 331/88 after 21 days; conditions: H37Rv 331/88, 504 h
Staphylococcus aureus [3] = test: Antibacterial activity against Staphylococcus aureus CCM 4516/08 after 24 hrs by microdilution broth method; conditions: CCM 4516/08, 24 h
Aspergillus fumigatus [4] = test: Antifungal activity against Aspergillus fumigatus 231 after 48 hrs by microdilution broth method; conditions: Aspergillus fumigatus, 231, 48 h; how it was run: as §1
Enterococcus sp. [5] = test: Antibacterial activity against Enterococcus sp. J 14365/08 after 48 hrs by microdilution broth method; conditions: J 14365/08, 48 h
How it was run: (§2)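 Mueller-Hinton broth microdilution (modified M07-A07), pH 7.4 (±0.2). Compounds dissolved in DMSO, tested at final 500 to 0.49 µmol/L. Inoculum in sterile water matched to 0.5 McFarland. Incubated in the dark, humid atmosphere, 35 °C, read at 24 and 48 h visually and at 540 nm. MIC taken as ≥95% growth reduction (IC95) versus control.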

Mycobacterium avium [6] = test: Antimycobacterial activity against Mycobacterium avium 330/80 after 14 days; conditions: 330/80, 336 h
Mycobacterium kansasii [7] = test: Antimycobacterial activity against Mycobacterium kansasii 6509/96 after 14 days; conditions: 6509/96, 336 h
How it was run: (§3)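 Šula's semisynthetic medium micromethod at 37 °C, read after 7, 14 and 21 days. The 1.0 McFarland suspension was diluted 10^-4. MIC determined. 6509/96 is a clinical isolate.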

Aspergillus fumigatus [8] = test: Antifungal activity against Aspergillus fumigatus 231 after 24 hrs by microdilution broth method; conditions: Aspergillus fumigatus, 231, 24 h; how it was run: as §1
Candida albicans [9] = test: Antifungal activity against Candida albicans ATCC 44859 after 48 hrs by microdilution broth method; conditions: ATCC 44859, 48 h; how it was run: as §1
Enterococcus sp. [10] = test: Antibacterial activity against Enterococcus sp. J 14365/08 after 24 hrs by microdilution broth method; conditions: J 14365/08, 24 h; how it was run: as §2
Candida tropicalis [11] = test: Antifungal activity against Candida tropicalis 156 after 24 hrs by microdilution broth method; conditions: Candida tropicalis, 156, 24 h; how it was run: as §1
Mycobacterium avium [12] = test: Antimycobacterial activity against Mycobacterium avium 330/80 after 21 days; conditions: 330/80, 504 h
Pichia kudriavzevii [13] = test: Antifungal activity against Candida krusei E28 after 48 hrs by microdilution broth method; conditions: E28, 48 h; how it was run: as §1
Klebsiella pneumoniae [14] = test: Antibacterial activity against ESBL-positive Klebsiella pneumoniae J 14368/08 after 24 hrs by microdilution broth method; conditions: J 14368/08, 24 h; how it was run: as §2
Staphylococcus aureus [15] = test: Antibacterial activity against methicillin-resistant Staphylococcus aureus H 5996/08 after 24 hrs by microdilution broth method; conditions: H 5996/08, 24 h
Escherichia coli [16] = test: Antibacterial activity against Escherichia coli CCM4517 after 48 hrs by microdilution broth method; conditions: CCM4517, 48 h; how it was run: as §2
Trichosporon asahii [17] = test: Antifungal activity against Trichosporon asahii 1188 after 24 hrs by microdilution broth method; conditions: Trichosporon asahii, 1188, 24 h; how it was run: as §1
[18] = tested on: Staphylococcus epidermidis; test: Antibacterial activity against Staphylococcus epidermidis H 6966/08 after 48 hrs by microdilution broth method; conditions: H 6966/08, 48 h; how it was run: as §2
Klebsiella pneumoniae [19] = test: Antibacterial activity against ESBL-positive Klebsiella pneumoniae J 14368/08 after 48 hrs by microdilution broth method; conditions: J 14368/08, 48 h; how it was run: as §2
[20] = tested on: Staphylococcus epidermidis; test: Antibacterial activity against Staphylococcus epidermidis H 6966/08 after 24 hrs by microdilution broth method; conditions: H 6966/08, 24 h; how it was run: as §2
Nakaseomyces glabratus [21] = test: Antifungal activity against Candida glabrata 20/I after 48 hrs by microdilution broth method; how it was run: as §1
Candida tropicalis [22] = test: Antifungal activity against Candida tropicalis 156 after 48 hrs by microdilution broth method; conditions: Candida tropicalis, 156, 48 h; how it was run: as §1
Lichtheimia corymbifera [23] = test: Antifungal activity against Absidia corymbifera 272 after 24 hrs by microdilution broth method; conditions: Lichtheimia corymbifera, 272, 24 h; how it was run: as §1
Staphylococcus aureus [24] = test: Antibacterial activity against Staphylococcus aureus CCM 4516/08 after 48 hrs by microdilution broth method; conditions: CCM 4516/08, 48 h
Pichia kudriavzevii [25] = test: Antifungal activity against Candida krusei E28 after 24 hrs by microdilution broth method; conditions: E28, 24 h; how it was run: as §1
Mycobacterium kansasii [26] = test: Antimycobacterial activity against Mycobacterium kansasii 235/80 after 14 days; conditions: 235/80, 336 h; how it was run: as §3
Staphylococcus aureus [27] = test: Antibacterial activity against methicillin-resistant Staphylococcus aureus H 5996/08 after 48 hrs by microdilution broth method; conditions: H 5996/08, 48 h
Klebsiella pneumoniae [28] = test: Antibacterial activity against Klebsiella pneumoniae D 11750/08 after 24 hrs by microdilution broth method; conditions: D 11750/08, 24 h; how it was run: as §2
Mycobacterium kansasii [29] = test: Antimycobacterial activity against Mycobacterium kansasii 6509/96 after 21 days; conditions: 6509/96, 504 h; how it was run: as §3
Escherichia coli [30] = test: Antibacterial activity against Escherichia coli CCM4517 after 24 hrs by microdilution broth method; conditions: CCM4517, 24 h; how it was run: as §2
Mycobacterium kansasii [31] = test: Antimycobacterial activity against Mycobacterium kansasii 235/80 after 7 days; conditions: 235/80, 168 h; how it was run: as §3
Nakaseomyces glabratus [32] = test: Antifungal activity against Candida glabrata 20/I after 24 hrs by microdilution broth method; how it was run: as §1
[33] = tested on: Mycobacterium tuberculosis; test: Antimycobacterial activity against Mycobacterium tuberculosis H37Rv 331/88 after 14 days; conditions: H37Rv 331/88, 336 h
Pseudomonas aeruginosa [34] = test: Antibacterial activity against Pseudomonas aeruginosa CCM 1961 after 24 hrs by microdilution broth method; conditions: CCM 1961, 24 h; how it was run: as §2
[35] = tested on: Trichophyton mentagrophytes; test: Antifungal activity against Trichophyton mentagrophytes 445 after 48 hrs by microdilution broth method; conditions: Trichophyton mentagrophytes, 445, 48 h
Trichosporon asahii [36] = test: Antifungal activity against Trichosporon asahii 1188 after 48 hrs by microdilution broth method; conditions: Trichosporon asahii, 1188, 48 h; how it was run: as §1
[37] = tested on: Trichophyton mentagrophytes; test: Antifungal activity against Trichophyton mentagrophytes 445 after 24 hrs by microdilution broth method; conditions: Trichophyton mentagrophytes, 445, 24 h
Lichtheimia corymbifera [38] = test: Antifungal activity against Absidia corymbifera 272 after 48 hrs by microdilution broth method; conditions: Lichtheimia corymbifera, 272, 48 h; how it was run: as §1
Mycobacterium kansasii [39] = test: Antimycobacterial activity against Mycobacterium kansasii 235/80 after 21 days; conditions: 235/80, 504 h; how it was run: as §3
Pseudomonas aeruginosa [40] = test: Antibacterial activity against Pseudomonas aeruginosa CCM 1961 after 48 hrs by microdilution broth method; conditions: CCM 1961, 48 h; how it was run: as §2
Klebsiella pneumoniae [41] = test: Antibacterial activity against Klebsiella pneumoniae D 11750/08 after 48 hrs by microdilution broth method; conditions: D 11750/08, 48 h; how it was run: as §2
Mycobacterium kansasii [42] = test: Antimycobacterial activity against Mycobacterium kansasii 6509/96 after 7 days; conditions: 6509/96, 168 h; how it was run: as §3

Measured: MIC

O=C(Nc1cccc(F)c1)c1ccc([N+](=O)[O-])cc1O
> 500 µM: Enterococcus sp. [5] | Nakaseomyces glabratus [21] | Nakaseomyces glabratus [32] | Pseudomonas aeruginosa [34] | Pseudomonas aeruginosa [40] | Klebsiella pneumoniae [41]
250 µM: Candida albicans [1] | Aspergillus fumigatus [4] | Aspergillus fumigatus [8] | Candida tropicalis [11] | Escherichia coli [16] | Trichosporon asahii [17] | Lichtheimia corymbifera [23] | Escherichia coli [30] | Trichosporon asahii [36] | Lichtheimia corymbifera [38]
500 µM: Candida albicans [9] | Enterococcus sp. [10] | Klebsiella pneumoniae [14] | Klebsiella pneumoniae [19] | Candida tropicalis [22] | Klebsiella pneumoniae [28] | [35] | [37]
16 µM: [2] | Mycobacterium kansasii [26] | Mycobacterium kansasii [31] | [33] | Mycobacterium kansasii [42]
62.5 µM: Mycobacterium avium [6] | Pichia kudriavzevii [13] | Pichia kudriavzevii [25]
15.6 µM: Staphylococcus aureus [3] | Staphylococcus aureus [15] | [20]
31.2 µM: [18] | Staphylococcus aureus [24] | Staphylococcus aureus [27]
125 µM: Mycobacterium avium [12]
32 µM: Mycobacterium kansasii [7] | Mycobacterium kansasii [29] | Mycobacterium kansasii [39]

Reference: ChEMBL document CHEMBL3627671, “Novel derivatives of nitro-substituted salicylic acids: Synthesis, antimicrobial activity and cytotoxicity” (Bioorg Med Chem, 2015)
